Test results published in ChEMBL document CHEMBL3608241, “Molecular docking design and one-pot expeditious synthesis of novel 2,5-diarylpyrazolo[1,5-a]pyrimidin-7-amines as anti-inflammatory agents” (2015).

What was measured:
Assay type in all cases: functional
[1] = tested on: Rattus norvegicus; assay: Antiinflammatory activity in Wistar albino rat assessed as inhibition of carrageenan-induced paw edema at 50 mg/kg, po administered 30 mins prior to carrageenan challenge measured after 4 hrs by plethysmometric analysis relative to control
In short: (§1)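 Male Wistar albino rats, 200-250 g, housed under standard light and temperature, fasted from 12 h before and through the experiment; groups of five. Oral dosing 30 min before 0.1 ml of 1% carrageenan in 0.9% saline was injected into the left hind paw plantar region. Controls received Tween 80 only. Paw volume was read by plethysmometer at 0 h and at 1-4 h. Inhibition (%) = (Vc − Vt)/Vc × 100; mean ± SEM.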

[2] = tested on: Rattus norvegicus; assay: Antiinflammatory activity in Wistar albino rat assessed as inhibition of carrageenan-induced paw edema at 50 mg/kg, po administered 30 mins prior to carrageenan challenge measured after 3 hrs by plethysmometric analysis relative to control; in short: as §1
[3] = tested on: Rattus norvegicus; assay: Antiinflammatory activity in Wistar albino rat assessed as inhibition of carrageenan-induced paw edema at 50 mg/kg, po administered 30 mins prior to carrageenan challenge measured after 2 hrs by plethysmometric analysis relative to control; in short: as §1
[4] = tested on: Rattus norvegicus; assay: Antiinflammatory activity in Wistar albino rat assessed as inhibition of carrageenan-induced paw edema at 50 mg/kg, po administered 30 mins prior to carrageenan challenge measured after 1 hr by plethysmometric analysis relative to control; in short: as §1
[5] = tested on: Rattus norvegicus; assay: Antiinflammatory activity in Wistar albino rat assessed as inhibition of carrageenan-induced paw edema at 10 mg/kg, po administered 30 mins prior to carrageenan challenge measured after 2 hrs by plethysmometric analysis relative to control
In short: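 Male Wistar albino rats, 200-250 g, fasted 12 hr before and during the test; groups of five. Oral dosing 30 min before sub-plantar injection of 0.1 ml carrageenan (1% in 0.9% saline) into left hind paw; controls got tween 80. Paw volume read by plethysmometer at 0 hr and 1-4 hr; % inhibition = (Vc−Vt)/Vc×100 against control; mean ± SEM.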

[6] = tested on: Rattus norvegicus; assay: Antiinflammatory activity in Wistar albino rat assessed as inhibition of carrageenan-induced paw edema at 10 mg/kg, po administered 30 mins prior to carrageenan challenge measured after 4 hrs by plethysmometric analysis relative to control; in short: as §1
[7] = tested on: Rattus norvegicus; assay: Antiinflammatory activity in Wistar albino rat assessed as inhibition of carrageenan-induced paw edema at 10 mg/kg, po administered 30 mins prior to carrageenan challenge measured after 3 hrs by plethysmometric analysis relative to control; in short: as §1
[8] = tested on: Rattus norvegicus; assay: Antiinflammatory activity in Wistar albino rat assessed as inhibition of carrageenan-induced paw edema at 10 mg/kg, po administered 30 mins prior to carrageenan challenge measured after 1 hr by plethysmometric analysis relative to control; in short: as §1

Structure (SMILES) | inhibition in vivo at 50 mg/kg [1] [%] | inhibition in vivo at 50 mg/kg [2] [%] | inhibition in vivo at 50 mg/kg [3] [%] | inhibition in vivo at 50 mg/kg [4] [%] | inhibition in vivo at 10 mg/kg [5] [%] | inhibition in vivo at 10 mg/kg [6] [%] | inhibition in vivo at 10 mg/kg [7] [%] | inhibition in vivo at 10 mg/kg [8] [%]
Nc1cc(-c2ccc(Br)cc2)nc2cc(-c3ccccc3)nn12 | 66.7 | 56.1 | 63.8 | 65.4 |  |  |  | 
Cc1ccc(-c2cc3nc(-c4ccc(Br)cc4)cc(N)n3n2)cc1 | 66.7 | 56.1 | 56.2 | 71.2 |  |  |  | 
COc1ccc2c(c1)c(CC(=O)O)c(C)n2C(=O)c1ccc(Cl)cc1 [INDOMETHACIN] |  |  |  |  | 80 | 84.5 | 82.9 | 73.1
Cc1ccc(-c2cc3nc(-c4ccc(F)cc4)cc(N)n3n2)cc1 | 64.3 | 26.8 | 65 | 28.8 |  |  |  | 
Cc1ccc(-c2cc3nc(-c4ccc(Cl)cc4)cc(N)n3n2)cc1 | 67.8 | 64.6 | 67.5 | 59.6 |  |  |  | 
Nc1cc(-c2ccc(Cl)cc2)nc2cc(-c3ccc(Br)cc3)nn12 | 65.5 | 56.1 | 72.5 | 13.5 |  |  |  | 
Cc1ccc(-c2cc(N)n3nc(-c4ccc(Br)cc4)cc3n2)cc1 | 64.3 | 73.2 | 76.2 | 67.3 |  |  |  | 
Nc1cc(-c2ccc(Br)cc2)nc2cc(-c3ccc(Cl)cc3)nn12 | 76.2 | 70.7 | 60 | 59.6 |  |  |  | 
Cc1ccc(-c2cc3nc(-c4ccccc4)cc(N)n3n2)cc1 | 34.5 | 34.1 | 17.5 | 26.9 |  |  |  | 
Nc1cc(-c2ccc(Cl)cc2)nc2cc(-c3ccccc3)nn12 | 51.2 | 28 | 13.8 | 21.1 |  |  |  | 
Cc1ccc(-c2cc(N)n3nc(-c4ccc(Cl)cc4)cc3n2)cc1 | 81 | 69.5 | 75 | 57.7 |  |  |  | 
Cc1ccc(-c2cc(N)n3nc(-c4ccccc4)cc3n2)cc1 | 54.8 | 31.7 | 37.5 | 28.8 |  |  |  | 
